# Only some compounds are listed: those with a hit (about 2.1% of all), similar ones and a draw of the others.
# A3A deaminase – inhibitors of human APOBEC3A DNA deaminase. AID 493011. inhibition, % at 20 µM. recombinant A3A, FAM/TAMRA ssDNA deamination fluorescence. actives 0.41% (n = 330,000). P31941;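 active = at least 40% inhibition at 20 µM here, with at most 30% in a related deaminase screen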
# ARFGAP1 inhibitor – inhibitors of rat ARFGAP1 | actives 0.26% (n = 360,000) | inhibition, % at 16.5 µM | AID 651572 | Q62848 | Arfgap1-stimulated ARF1 GTP hydrolysis, GDP FP detection;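 active = inhibition above a per-plate limit, mean inhibition of low control wells plus 3 SD, cut at about 25% in these data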
# Target sequence (Q62848 1-136 limits assumed): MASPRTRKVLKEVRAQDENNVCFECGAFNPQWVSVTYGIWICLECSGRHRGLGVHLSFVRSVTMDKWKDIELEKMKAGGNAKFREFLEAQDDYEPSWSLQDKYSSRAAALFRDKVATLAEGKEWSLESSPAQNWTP
#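 Replicates: Single well per compound | Assay system: Truncated rat Arfgap1 GAP domain | Control set: No-Arfgap1 wells (100%) versus DMSO full-reaction wells (0%) | Times: Enzyme reaction 120 min at 25 °C after 20 min preincubation | Reagent: Human ARF1(Δ1-17)-GTP substrate | Measured by: Tracer-displacement fluorescence polarization with EDTA stop, 620/688 nm | Measure: Percent inhibition of Arfgap1-stimulated GTP hydrolysis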
# Statin myotox sup – suppressors of simvastatin-induced myotoxicity in C2C12 myotubes; ATP luminescence, 48 h; scaled: DMSO 0, geranylgeraniol control 100; rescue of ATP level, % at 7.49 µM; actives 0.78% (n = 330,000); AID 602340;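 active = mean ATP rescue above about 67%, or every replicate alone reaching that limit, limit read from the data, passing the limit was not always enough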;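 also: myotubes were challenged with 10 µM simvastatin during compound exposure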
# APOBEC3G inh – inhibitors of human APOBEC3G DNA deaminase; Q9HC16; recombinant A3G, ssDNA deamination FAM/TAMRA fluorescence; inhibition, % at 20 µM; actives 0.28% (n = 330,000);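 active = inhibition of at least 40% at 20 µM, with no more than 30% in the related APOBEC3A deaminase screen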
# Target sequence (Q9HC16 whole entry, looked up): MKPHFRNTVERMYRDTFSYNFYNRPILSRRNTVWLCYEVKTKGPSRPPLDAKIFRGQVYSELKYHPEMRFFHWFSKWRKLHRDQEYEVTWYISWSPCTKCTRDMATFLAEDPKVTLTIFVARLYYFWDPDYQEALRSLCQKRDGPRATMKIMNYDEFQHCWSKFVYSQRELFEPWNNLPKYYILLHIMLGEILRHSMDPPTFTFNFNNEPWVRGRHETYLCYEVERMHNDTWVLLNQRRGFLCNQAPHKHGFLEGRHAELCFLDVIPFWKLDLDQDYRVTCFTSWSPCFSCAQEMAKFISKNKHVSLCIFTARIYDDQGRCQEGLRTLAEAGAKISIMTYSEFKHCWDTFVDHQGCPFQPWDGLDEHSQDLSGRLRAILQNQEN
# ASAP1 inh – blocks human ASAP1-stimulated Arf1 GTP hydrolysis; inhibition, % at 16.5 µM; Q9ULH1; AID 624377; actives 0.19% (n = 360,000); GDP FP detection; in the data active = inhibition above about 25%
# Mot1-301 SUMO – inhibitors of SUMOylation pathway: yeast Mot1-301 growth rescue | AID 2716 | growth rescue, % at 18.8 µM | actives 1% (n = 320,000) | S. cerevisiae Mot1-301 growth rescue, ATP luminescence, 38.5C; percent above DMSO median, 100 means doubled;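 active = every valid replicate shows activation above 250% relative to neutral control wells; inactive = the rest, any valid replicate at or below 250%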
# APOBEC3G confirm – APOBEC3G (human) deaminase inhibition, confirmed; recombinant A3G ssDNA deaminase, UDG/FAM-TAMRA fluorescence; shares compounds with APOBEC3G inh; actives 72% (n = 890); inhibition, % at 20 µM;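 active = inhibition reaching a set limit in any replicate at 20 µM, the limit being 80% of the first screen's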
# UDG A3G counter – E. coli UDG inhibition in APOBEC3G counter-screen | shares compounds with APOBEC3G inh | UDG counterscreen, FAM/TAMRA oligo fluorescence | inhibition, % at 20 µM | 710 tested, under 10 active | AID 504715;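 active = compounds giving 40% or more inhibition at 20 µM in any one of the three replicates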;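 also: inhibitors lower the FAM signal released by uracil excision and alkaline cleavage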
# A number is an active result; i = inactive; nt = no result shown; + = active, no number.
SMILES,A3A deaminase,ARFGAP1 inhibitor,Statin myotox sup,APOBEC3G inh,ASAP1 inh,Mot1-301 SUMO,APOBEC3G confirm,UDG A3G counter
C=C(C)C(=O)Nc1cccc(C2=NOC3(C2)C[C@@H](C(N)=O)N(C(=O)CCCCC)C3)c1 (some centres undefined),i,i,nt,86,i,i,94,i
O=C(O)c1cccc(S(=O)(=O)Nc2ccc(OCc3ccccc3)cc2)c1,i,i,i,i,i,i,nt,nt
CC(C)CCn1c(=O)c2ccccc2n2c(=S)[nH]nc12,i,i,i,46,i,i,86,i
N#CCc1c(C#N)c(N)nc(N2CCN(C=O)CC2)c1C#N,i,i,nt,i,i,i,nt,nt
CC(C)C#Cc1ccc2c(c1)O[C@H](CN(C)CC1CCOCC1)[C@@H](C)CN([C@@H](C)CO)S2(=O)=O,nt,nt,i,nt,nt,nt,nt,nt
CCN(CC)S(=O)(=O)c1cccc(-c2n[nH]c(=S)n2C)c1,i,i,nt,46,i,i,69,i
O=C(NC(=S)NNC(=O)c1ccccc1[N+](=O)[O-])c1ccccc1,i,i,i,46,i,i,31,i
CCOCCCn1c(=O)c2ccccc2n2c(=S)[nH]nc12,i,i,i,42,i,i,62,i
C=C(C)C(=O)Nc1cccc(C2=NOC3(C2)C[C@@H](C(N)=O)N(C(=O)[C@H]2CCC(=O)N2)C3)c1 (some centres undefined),i,i,i,43,i,i,46,i
C[C@@H]1CN([C@@H](C)CO)C(=O)c2cc(-c3cccc(C#N)c3)cnc2O[C@@H]1CN(C)C(=O)c1cnccn1,nt,nt,i,nt,nt,nt,nt,nt
c1ccc(-c2nnc(N3CCN(c4ccccc4)CC3)nc2-c2ccccc2)cc1,i,i,i,i,i,i,nt,nt
CC(Sc1ccc2nnc(-c3ccc(F)cc3)n2n1)C(=O)O (centres undefined),i,i,i,42,i,i,52,i
Oc1cccc2cc3cccc(O)c3c(O)c12,i,nt,i,55.0,nt,i,61.8,i
C[C@H]1CN([C@@H](C)CO)C(=O)c2cc(-c3ccc(F)cc3)cnc2O[C@H]1CN(C)C(=O)Nc1ccccc1F,nt,nt,i,nt,nt,nt,nt,nt
CCN(CC)CCn1c2ccccc2c2n[nH]c(=S)nc21,i,i,i,58,i,i,78,i
O=C(c1ccccc1Cl)N1CCN(Cc2ccc3c(c2)OCO3)CC1,i,i,i,i,i,i,nt,nt
O=C(Nc1nnc(COc2ccc(Cl)cc2)s1)C1CCCO1 (centres undefined),i,i,nt,45,i,i,21,i
N#CC1=C2SCN(c3ccccc3)CN2C(=O)CC1c1cccs1 (centres undefined),i,i,i,48.1,i,i,55.4,i
C=CCn1c(=O)c2ccccc2n2c(=S)[nH]nc12,i,i,i,50,i,i,80,i
Cc1ccc(N/N=C2\CCS(=O)(=O)c3sccc32)cc1,i,i,nt,45,i,i,i,i
CCC(=O)NC(=S)NNC(=O)c1ccccc1[N+](=O)[O-],i,i,nt,61,i,nt,i,i
CCOC(=O)c1csc(CCNC(=O)c2ccccc2)n1,nt,i,nt,nt,i,nt,nt,nt
COc1ccc(-c2nc3ccccc3c(=O)n2NC(=S)N(C)C)cc1,i,i,nt,52,i,i,64,i
CCCOC(=O)C1=C(C)N(C)C(=O)NC1c1cc2c(cc1[N+](=O)[O-])OCO2 (centres undefined),i,i,i,i,i,i,nt,nt
O=C(c1cccc(S(=O)(=O)NCc2ccccc2)c1)N1CCCC1,i,i,nt,i,i,i,nt,nt
SMILES,A3A deaminase,ARFGAP1 inhibitor,Statin myotox sup,APOBEC3G inh,ASAP1 inh,Mot1-301 SUMO,APOBEC3G confirm,UDG A3G counter
Nc1nc(N)c(Cc2ccc(Cl)cc2Cl)c(N)n1,i,i,nt,i,i,i,nt,nt
O=C(/N=C1\NC(=O)C(F)(C(F)(F)F)S1)NC1CCCCC1 (centres undefined),i,i,nt,50,i,i,48,i
Cc1ccc(CN2CC(C(=O)Nc3ccc4c(C)cc(=O)oc4c3)CC2=O)cc1 (centres undefined),i,i,i,i,i,nt,nt,nt
CS(=O)(=O)N1CCN(C(=O)COc2ccc3ccccc3c2)CC1,i,i,nt,i,i,nt,nt,nt
CCC1(C)CC(C(N)=S)CCO1 (centres undefined),i,i,i,57,i,i,45,i
COCCNC(=O)C[C@@H]1CC[C@H]2[C@H](COc3ccc(NC(C)=O)cc3C(=O)N2C)O1,nt,nt,i,nt,nt,nt,nt,nt
COc1ccc(C(=O)c2c[nH]c(C(=O)NCCCn3ccnc3)c2)cc1,i,i,i,i,i,i,nt,nt
O=C(Nc1cccc(-c2csc(Nc3ccc(Cl)cc3)n2)c1)c1cccc(C(F)(F)F)c1,i,i,i,i,i,i,nt,nt
CC(C)(C)n1nnnc1C(c1cccnc1)N(Cc1ccccc1)Cc1ccco1 (centres undefined),i,i,i,40.7,i,i,i,nt
COc1ccccc1C1CC(=O)Oc2cc(O)ccc21 (centres undefined),i,i,i,i,i,nt,nt,nt
CC(=O)Nc1ccc2c(c1)C(=Nc1ccccc1)c1ccccc1-2,nt,i,i,nt,i,nt,nt,nt
C[C@@H](O)C#Cc1ccc([C@@H]2[C@@H](CO)N3CCCCN(CC4CC4)C[C@H]23)cc1,nt,nt,i,nt,nt,nt,nt,nt
CC(=O)c1ccc(NC(=S)NCCCN2CCOCC2)cc1,i,i,nt,i,i,i,nt,nt
O=C(NC1(C(F)(F)F)NC(=O)N(c2ccccc2F)C1=O)c1ccncc1 (centres undefined),i,i,i,i,i,i,nt,nt
C=C(C)C(=O)Nc1cccc(C2=NOC3(C2)C[C@@H](C(N)=O)N(C(=O)c2ccc(OC)cc2)C3)c1 (some centres undefined),i,nt,i,81,nt,i,100,nt
O=C1c2ccccc2C(=O)N1CCSc1n[nH]c(=S)s1,i,i,nt,53.7,i,i,+,i
CC1(CCc2ccccc2)NC(=S)N(c2ccc(Cl)cc2)N1 (centres undefined),i,i,nt,57,i,i,i,nt
C[C@H](CO)N1C[C@H](C)[C@H](CN(C)C(=O)Nc2ccc(F)cc2)Oc2c(NC(=O)Nc3cccc4ccccc34)cccc2C1=O,nt,nt,i,nt,nt,nt,nt,nt
S=c1[nH]c(-c2ccccc2)cn1/N=C/c1ccncc1,i,i,i,56,i,i,71,i
